Assay [1] deals with Dihydrofolate reductase (Lactobacillus casei, UniProt P00381). Kind of assay: Compound was evaluated for the inhibition of dihydrofolate reductase (DHFR)derived from Lactobacillus casei. More on the design: species or system Lacticaseibacillus casei.
Assay [2] deals with L1210. Description: Compound was evaluated for inhibitory activity against DHFR in L1210 cells. It is filed as functional, cell-based, Mus musculus.
In assay [3] the test system is L1210. Kind of assay: Compound was evaluated for growth inhibition in L1210 murine leukemia cells. The class given is functional, cell-based. The conditions noted are these: Mus musculus.
The subject of assay [4] is Lacticaseibacillus casei. Description: Compound was evaluated for growth inhibition in Lactobacillus casei ATCC 7469. The class given is functional, organism-based. The method, boiled down:
(§1)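 Lactobacillus casei growth was measured in medium with folate at 1 ng/mL.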

In assay [5] the test system is Lacticaseibacillus casei. Kind of assay: Compound was evaluated for growth inhibition in Lactobacillus casei MTX-resistant. It is filed as functional, organism-based. The method in brief: as §1
Assay [6] concerns the target T1, Thymidylate synthase (Lactobacillus casei, UniProt P00469).
T1 sequence (P00469 whole entry): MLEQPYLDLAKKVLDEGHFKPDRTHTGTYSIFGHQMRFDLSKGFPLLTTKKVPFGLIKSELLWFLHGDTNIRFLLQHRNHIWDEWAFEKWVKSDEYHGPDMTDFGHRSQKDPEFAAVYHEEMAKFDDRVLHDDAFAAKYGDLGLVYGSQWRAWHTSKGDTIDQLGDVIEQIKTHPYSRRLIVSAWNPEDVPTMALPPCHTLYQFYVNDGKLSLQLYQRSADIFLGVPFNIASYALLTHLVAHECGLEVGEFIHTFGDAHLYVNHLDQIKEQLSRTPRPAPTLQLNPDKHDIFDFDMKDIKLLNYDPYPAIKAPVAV
Description: Compound was evaluated for the inhibition of thymidylate synthase (TS) derived from Lactobacillus casei. More on the design: species or system Lacticaseibacillus casei.

Assay [7] relates to Enterococcus faecium. Description: Compound was evaluated for growth inhibition in Streptococcus faecium ATCC 8043. The class given is functional, organism-based. The method, boiled down:
(§2)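 Bacterial growth inhibition was run in medium with folate at 1 ng/mL.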

Assay [8] has as its system Enterococcus faecium. Description: Compound was evaluated for growth inhibition in Streptococcus faecium MTX-resistant. It is filed as functional, organism-based. The method, boiled down: as §2
[9] abbreviates: Lacticaseibacillus casei, read-out: IC50.

pIC50, pKi: −log10 of the molar value. In brackets after ≈: the same amount, converted by molar mass.

What is called pIC50 is the negative decadic logarithm of the IC50, by convention in mol/L. One may read the pKi as the negative decadic logarithm of the Ki, by convention in mol/L. Low readings indicate a large Ki, high ones a small Ki. For orientation: IC50 means the concentration needed to halve the response being measured.

Chain of Dihydrofolate reductase (P00381 whole entry): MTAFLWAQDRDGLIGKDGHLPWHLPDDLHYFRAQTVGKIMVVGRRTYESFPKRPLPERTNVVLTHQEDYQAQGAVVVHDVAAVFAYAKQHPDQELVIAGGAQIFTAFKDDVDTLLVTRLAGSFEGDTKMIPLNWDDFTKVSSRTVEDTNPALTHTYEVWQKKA

For `Nc1nc(N)c2c(n1)CCC1CC(c3ccc(C(=O)NC(CCC(=O)O)C(=O)O)cc3)C(=O)N21` (configuration not stated), the figures for the pIC50 in assay [1], in assay [3] and in assay [6] were 5.80, less than 5.00 and less than 3.70, respectively. The compound also had a negative logarithm of the Ki (pKi) in assay [2] of less than 8.00. Besides, the 50% inhibitory concentration (IC50) in assay [4] is 0.54 ng/mL (≈ 0.00115 µM); in assay [5] (setting [9]) it was greater than 10000 ng/mL; in assay [7] it was 6.2 ng/mL (≈ 0.0132 µM); in assay [8], greater than 10000 ng/mL.

For the compound `Nc1nc(N)c2c(n1)CCC1CC(c3ccc(C(=O)NC(CCC(=O)O)C(=O)O)cc3)CN21` (configuration not stated), the pIC50 was 5.82 in assay [1], 6.60 in assay [3] and less than 3.30 in assay [6]. This compound also showed a pKi in assay [2] of less than 8.00. Further, the IC50 is 1 ng/mL (≈ 0.0022 µM) in assay [4], greater than 10000 ng/mL in assay [5] (setting [9]), 2 ng/mL (≈ 0.0044 µM) in assay [7] and 530 ng/mL (≈ 1.17 µM) in assay [8].

Regarding `CN(Cc1cnc2nc(N)nc(N)c2n1)c1ccc(C(=O)N[C@@H](CCC(=O)O)C(=O)O)cc1` [METHOTREXATE], the negative logarithm of the Ki (pKi) in assay [2] is 11.49. Also, the negative logarithm of the IC50 (pIC50) in assay [3] was 8.60. The half-maximal inhibitory concentration (IC50) in assay [4] was 0.009 ng/mL (≈ 1.98e-05 µM); in assay [5], greater than 500000 ng/mL; in assay [7] it was 0.2 ng/mL (≈ 0.00044 µM); in assay [8] it was 3300 ng/mL (≈ 7.26 µM).

These data come from ChEMBL document CHEMBL1123445, “Synthesis and antifolate properties of 5,10-methylenetetrahydro-8,10-dideazaminopterin” (J Med Chem, 1986).
